Results from ChEMBL document CHEMBL1134340, “GnRH antagonists: a new generation of long acting analogues incorporating p-ureido-phenylalanines at positions 5 and 6” (J Med Chem, 2001).
In brackets after ≈: the same amount, converted by molar mass. Where a SMILES comes first, the peptide text is derived from it. [ ]: non-standard residue; d: D form. dPhe(4-NHCONH2) = NC(=O)Nc1ccc(C[C@@H](N)C(=O)O)cc1; Phe(4-NHCONH2) = NC(=O)Nc1ccc(C[C@H](N)C(=O)O)cc1; dPhe(4-Cl) = N[C@H](Cc1ccc(Cl)cc1)C(=O)O; d2Nal = N[C@H](Cc1ccc2ccccc2c1)C(=O)O; Lys(iPr) = CC(C)NCCCC[C@H](N)C(=O)O; d3Pal = N[C@H](Cc1cccnc1)C(=O)O

Key:
[1] = target: T1, Gonadotropin-releasing hormone receptor (Homo sapiens, UniProt P30968); assay: Competitive antagonism of GnRH-induced response in the reporter gene assay; type: functional; conditions: for Kb: read-out: pA2 (converted)
T1 sequence (P30968 whole entry): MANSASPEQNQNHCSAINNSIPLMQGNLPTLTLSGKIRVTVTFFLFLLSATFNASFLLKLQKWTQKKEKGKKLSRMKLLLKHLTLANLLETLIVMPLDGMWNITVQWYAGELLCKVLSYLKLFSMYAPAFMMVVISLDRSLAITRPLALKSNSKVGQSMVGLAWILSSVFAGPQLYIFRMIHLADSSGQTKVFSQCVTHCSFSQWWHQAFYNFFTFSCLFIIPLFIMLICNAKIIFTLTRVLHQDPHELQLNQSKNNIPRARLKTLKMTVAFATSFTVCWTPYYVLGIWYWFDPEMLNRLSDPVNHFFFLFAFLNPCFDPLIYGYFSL
Outline: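 Same HEK293 human GnRH receptor luciferase reporter cells. Seven-point GnRH curve (10 µM to 10 pM final) run in duplicate without or with four to five increasing compound concentrations (10 min preincubation, 37 °C), then 5 h and luminescence. GnRH EC50 at each level by four-parameter logistic fit, giving pA2; mean of two determinations in duplicate.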

[2] = organism: Rattus norvegicus; assay: Compound was tested for histamine release at a concentration of 300 ug/mL; type: functional
Outline: (§1)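 Sprague-Dawley rat peritoneal mast cells, Percoll-purified, in heparinized balanced salt solution with albumin, pH 7.2. Cells exposed to compound or vehicle for 2 min at 37 °C. Supernatant histamine measured spectrofluorometrically after o-phthalaldehyde derivatization; pellets lysed for retained histamine. Reported as % of total histamine released, corrected for spontaneous release in vehicle.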

[3] = organism: Rattus norvegicus; assay: Compound was tested for histamine release at a concentration of 100 ug/mL; type: functional; outline: as §1
[4] = organism: Rattus norvegicus; assay: Compound was tested for inhibition of Leutenizing hormone release at 96 hours (very long duration) in castrated male rat assay; type: functional; design: concentration or dose not given beside the values
Outline: (§2)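 Male Sprague-Dawley rats (180-200 g), castrated under ether 10 days earlier, 5 per group. 50 µg/rat given sc in 100 µL 40 mM phosphate buffer with 0.1% BSA and 0.6% DMSO; acyline run as internal standard. Tail blood taken predose and at 24, 48, 72, 96 (sometimes 120) h; plasma LH by RIA. Duration classed by >80% LH inhibition at each time.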

[5] = organism: Rattus norvegicus; assay: Effective dose for histamine release was determined; type: functional
Outline: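 ED50 for histamine release calculated from % release values across concentrations in rat peritoneal mast cell assay (2 min, 37 °C, o-phthalaldehyde fluorometric read-out, corrected for vehicle release).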

[6] = target: T1, Gonadotropin-releasing hormone receptor; assay: Antagonism of human GnHR receptor, determined in a reporter gene assay in HEK293 cells; type: functional, cell-based
Outline: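 HEK293 cells stably expressing cloned human GnRH receptor plus luciferase reporter under LH alpha subunit promoter, plated 24 h before assay. Compound in 1% DMSO added 10 min at 37 °C, then GnRH at 3 nM final; 5 h incubation, luciferase luminescence read. Six concentrations in duplicate; blank-subtracted cps as % of GnRH control; mean of two determinations.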

[7] = organism: Rattus norvegicus; assay: Compound was tested for histamine release at a concentration of 30 ug/mL; type: functional; outline: as §1
[8] = organism: Rattus norvegicus; assay: Compound was tested for inhibition of Leutenizing hormone release at 48 hours (intermediate duration) in castrated male rat assay; type: functional; design: concentration or dose not given beside the values; outline: as §2
[9] = organism: Rattus norvegicus; assay: Compound was tested for inhibition of Leutenizing hormone release at 72 hours (long duration) in castrated male rat assay; type: functional; design: concentration or dose not given beside the values; outline: as §2
[10] = organism: Rattus norvegicus; assay: Compound was tested for inhibition of Leutenizing hormone release at 24 hours (short duration) in castrated male rat assay; type: functional; design: concentration or dose not given beside the values; outline: as §2
[11] = organism: Rattus norvegicus; assay: Compound was tested for histamine release at a concentration of 10 ug/mL; type: functional; outline: as §1

Row | SMILES | HR [2] [%] | HR [3] [%] | HR [7] [%] | Inhibition [10] [%] | also measured
1 | CC(=O)N[C@H](Cc1ccc2ccccc2c1)C(=O)N[C@H](Cc1ccc(Cl)cc1)C(=O)N[C@H](Cc1cccnc1)C(=O)N[C@@H](CO)C(=O)N[C@@H](Cc1ccc(NC(=O)[C@H]2CC(=O)NC(=O)N2)cc1)C(=O)N[C@H](Cc1ccc(NC(N)=O)cc1)C(=O)N[C@@H](CC(C)C)C(=O)N[C@@H](CCCCNC(C)C)C(=O)N1CCC[C@H]1C(=O)N[C@H](C)C(N)=O | 68 | 54 |  |  | pA2 [1]: 8.8; Inhibition [4]: >80%; ED50 [5]: 170 µg/mL (≈ 104 µM); IC50 ([6]; hek293): 3 nM
2 | CC(=O)Nc1ccc(C[C@H](NC(=O)[C@H](CO)NC(=O)[C@@H](Cc2cccnc2)NC(=O)[C@@H](Cc2ccc(Cl)cc2)NC(=O)[C@@H](Cc2ccc3ccccc3c2)NC(C)=O)C(=O)N[C@H](Cc2ccc(NC(=O)[C@@H]3CC(=O)NC(=O)N3)cc2)C(=O)N[C@@H](CC(C)C)C(=O)N[C@@H](CCCCNC(C)C)C(=O)N2CCC[C@H]2C(=O)N[C@H](C)C(N)=O)cc1 |  | 64 | 17 |  | Inhibition [8]: >80%
3 | CC(=O)Nc1ccc(C[C@H](NC(=O)[C@H](CO)NC(=O)[C@@H](Cc2cccnc2)NC(=O)[C@@H](Cc2ccc(Cl)cc2)NC(=O)[C@@H](Cc2ccc3ccccc3c2)NC(C)=O)C(=O)N[C@H](Cc2ccc(NC(C)=O)cc2)C(=O)N[C@@H](CC(C)C)C(=O)N[C@@H](CCCCNC(C)C)C(=O)N2CCC[C@H]2C(=O)N[C@H](C)C(N)=O)cc1 [ACYLINE] | 87 | 56 | 43 |  | Kb [1]: 2.51 nM; ED50 [5]: 66 µg/mL (≈ 43 µM); IC50 [6]: 6.8 nM; Inhibition [9]: >80%
4 | CC(=O)N[C@H](Cc1ccc2ccccc2c1)C(=O)N[C@H](Cc1ccc(Cl)cc1)C(=O)N[C@H](Cc1cccnc1)C(=O)N[C@@H](CO)C(=O)N[C@@H](Cc1ccc(NC(=O)[C@@H]2CC(=O)NC(=O)N2)cc1)C(=O)N[C@H](Cc1cccnc1)C(=O)N[C@@H](CC(C)C)C(=O)N[C@@H](CCCCNC(C)C)C(=O)N1CCC[C@H]1C(=O)N[C@H](C)C(N)=O | 62 | 68 |  |  | Inhibition [4]: >80%
5 | CC(=O)N[C@H](Cc1ccc2ccccc2c1)C(=O)N[C@H](Cc1ccc(Cl)cc1)C(=O)N[C@H](Cc1cccnc1)C(=O)N[C@@H](CO)C(=O)N[C@@H](Cc1ccc(NC(=O)[C@H]2CC(=O)NC(=O)N2)cc1)C(=O)N[C@H](Cc1ccc(NC(=O)[C@H]2CC(=O)NC(=O)N2)cc1)C(=O)N[C@@H](CC(C)C)C(=O)N[C@@H](CCCCNC(C)C)C(=O)N1CCC[C@H]1C(=O)N[C@H](C)C(N)=O | 64 | 69 |  |  | pA2 [1]: 9; Inhibition [4]: >80%; IC50 ([6]; hek293): 7.7 nM
6 | CC(=O)N[C@H](Cc1ccc2ccccc2c1)C(=O)N[C@H](Cc1ccc(Cl)cc1)C(=O)N[C@H](Cc1cccnc1)C(=O)N[C@@H](CO)C(=O)N[C@@H](Cc1ccc(NC(=O)[C@@H]2CC(=O)NC(=O)N2)cc1)C(=O)N[C@H](Cc1ccc(NC(=O)[C@@H]2CC(=O)NC(=O)N2)cc1)C(=O)N[C@@H](CC(C)C)C(=O)N[C@@H](CCCCNC(C)C)C(=O)N1CCC[C@H]1C(=O)N[C@H](C)C(N)=O |  | 11 | <10 |  | Inhibition [9]: >80%
7 | CC(=O)N[C@H](Cc1ccc2ccccc2c1)C(=O)N[C@H](Cc1ccc(Cl)cc1)C(=O)N[C@H](Cc1cccnc1)C(=O)N[C@@H](CO)C(=O)N[C@@H](Cc1ccc(NC(=O)[C@@H]2CC(=O)NC(=O)N2)cc1)C(=O)N[C@H](Cc1ccc2ccccc2c1)C(=O)N[C@@H](CC(C)C)C(=O)N[C@@H](CCCCNC(C)C)C(=O)N1CCC[C@H]1C(=O)N[C@H](C)C(N)=O |  |  |  | >80 | 
8 | CCNC(=O)NC[C@H](NC(=O)[C@H](CO)NC(=O)[C@@H](Cc1cccnc1)NC(=O)[C@@H](Cc1ccc(Cl)cc1)NC(=O)[C@@H](Cc1ccc2ccccc2c1)NC(C)=O)C(=O)N[C@H](Cc1ccc(NC(C)=O)cc1)C(=O)N[C@@H](CC(C)C)C(=O)N[C@@H](CCCCNC(C)C)C(=O)N1CCC[C@H]1C(=O)N[C@H](C)C(N)=O |  |  |  | >80 | 
9 | CC(=O)Nc1ccc(C[C@@H](NC(=O)[C@H](Cc2ccc(NC(=O)[C@@H]3CC(=O)NC(=O)N3)cc2)N(C)C(=O)[C@H](CO)NC(=O)[C@@H](Cc2cccnc2)NC(=O)[C@@H](Cc2ccc(Cl)cc2)NC(=O)[C@@H](Cc2ccc3ccccc3c2)NC(C)=O)C(=O)N[C@@H](CC(C)C)C(=O)N[C@@H](CCCCNC(C)C)C(=O)N2CCC[C@H]2C(=O)N[C@H](C)C(N)=O)cc1 |  | 124 | 50 | >80 | Kb [1]: 0.794 nM; IC50 [6]: 8.1 nM
10 | CC(=O)Nc1ccc(C[C@@H](NC(=O)[C@H](CCNC(N)=O)NC(=O)[C@H](CO)NC(=O)[C@@H](Cc2cccnc2)NC(=O)[C@@H](Cc2ccc(Cl)cc2)NC(=O)[C@@H](Cc2ccc3ccccc3c2)NC(C)=O)C(=O)N[C@@H](CC(C)C)C(=O)N[C@@H](CCCCNC(C)C)C(=O)N2CCC[C@H]2C(=O)N[C@H](C)C(N)=O)cc1 |  |  |  | >80 | 
11 | COc1ccc(NC(=O)NC[C@H](NC(=O)[C@H](CO)NC(=O)[C@@H](Cc2cccnc2)NC(=O)[C@@H](Cc2ccc(Cl)cc2)NC(=O)[C@@H](Cc2ccc3ccccc3c2)NC(C)=O)C(=O)N[C@H](Cc2ccc(NC(C)=O)cc2)C(=O)N[C@@H](CC(C)C)C(=O)N[C@@H](CCCCNC(C)C)C(=O)N2CCC[C@H]2C(=O)N[C@H](C)C(N)=O)cc1 |  |  |  | >80 | 
12 | CNC(=O)NCc1ccc(C[C@@H](NC(=O)[C@H](Cc2ccc(NC(=O)[C@@H]3CC(=O)NC(=O)N3)cc2)NC(=O)[C@H](CO)NC(=O)[C@@H](Cc2cccnc2)NC(=O)[C@@H](Cc2ccc(Cl)cc2)NC(=O)[C@@H](Cc2ccc3ccccc3c2)NC(C)=O)C(=O)N[C@@H](CC(C)C)C(=O)N[C@@H](CCCCNC(C)C)C(=O)N2CCC[C@H]2C(=O)N[C@H](C)C(N)=O)cc1 | 67 | 56 |  |  | Inhibition [4]: >80%
13 | CC(=O)N[C@H](Cc1ccc2ccccc2c1)C(=O)N[C@H](Cc1ccc(Cl)cc1)C(=O)N[C@H](Cc1cccnc1)C(=O)N[C@@H](CO)C(=O)N[C@@H](Cc1ccc(NC(=O)[C@@H]2CC(=O)NC(=O)N2)cc1)C(=O)N[C@H](Cc1ccc(CNC(N)=O)cc1)C(=O)N[C@@H](CC(C)C)C(=O)N[C@@H](CCCCNC(C)C)C(=O)N1CCC[C@H]1C(=O)N[C@H](C)C(N)=O | 64 | 48 | 21 |  | Inhibition [4]: >80%
14 | CC(=O)Nc1ccc(C[C@@H](NC(=O)[C@H](CNC(N)=O)NC(=O)[C@H](CO)NC(=O)[C@@H](Cc2cccnc2)NC(=O)[C@@H](Cc2ccc(Cl)cc2)NC(=O)[C@@H](Cc2ccc3ccccc3c2)NC(C)=O)C(=O)N[C@@H](CC(C)C)C(=O)N[C@@H](CCCCNC(C)C)C(=O)N2CCC[C@H]2C(=O)N[C@H](C)C(N)=O)cc1 |  |  |  | >80 | 
15 | CCNC(=O)Nc1ccc(C[C@H](NC(=O)[C@H](CO)NC(=O)[C@@H](Cc2cccnc2)NC(=O)[C@@H](Cc2ccc(Cl)cc2)NC(=O)[C@@H](Cc2ccc3ccccc3c2)NC(C)=O)C(=O)N[C@H](Cc2ccc(NC(=O)NCC)cc2)C(=O)N[C@@H](CC(C)C)C(=O)N[C@@H](CCCCNC(C)C)C(=O)N2CCC[C@H]2C(=O)N[C@H](C)C(N)=O)cc1 |  |  |  | >80 | Kb [1]: 1.26 nM; IC50 [6]: 5 nM
16 | CC(=O)Nc1ccc(C[C@@H](NC(=O)[C@H](Cc2ccc(NC(=O)c3cnc(O)nc3O)cc2)NC(=O)[C@H](CO)NC(=O)[C@@H](Cc2cccnc2)NC(=O)[C@@H](Cc2ccc(Cl)cc2)NC(=O)[C@@H](Cc2ccc3ccccc3c2)NC(C)=O)C(=O)N[C@@H](CC(C)C)C(=O)N[C@@H](CCCCNC(C)C)C(=O)N2CCC[C@H]2C(=O)N[C@H](C)C(N)=O)cc1 |  |  |  | >80 | IC50 [6]: 8.2 nM
17 | CC(=O)N[C@H](Cc1ccc2ccccc2c1)C(=O)N[C@H](Cc1ccc(Cl)cc1)C(=O)N[C@H](Cc1cccnc1)C(=O)N[C@@H](CO)C(=O)N[C@@H](Cc1ccc(NC(N)=O)cc1)C(=O)N[C@H](Cc1ccc(NC(N)=O)cc1)C(=O)N[C@@H](CC(C)C)C(=O)N[C@@H](CCCCNC(C)C)C(=O)N1CCC[C@H]1C(=O)N[C@H](C)C(N)=O (Ac-[d2Nal][dPhe(4-Cl)][d3Pal]S[Phe(4-NHCONH2)][dPhe(4-NHCONH2)]L[Lys(iPr)]P[dA]-NH2) |  | 153 | 75 |  | HR [11]: <10%; Kb [1]: 1.58 nM; IC50 [6]: 2.8 nM; Inhibition [9]: >80%
